How the values were obtained:
[1] = biological target: T1, SHP2 PTP domain (GST-SHP2 PTP) (Homo sapiens, UniProt Q06124); assay type: biochemical; conditions: phospho-EGFR peptide substrate
T1 sequence (Q06124 247-517 limits assumed): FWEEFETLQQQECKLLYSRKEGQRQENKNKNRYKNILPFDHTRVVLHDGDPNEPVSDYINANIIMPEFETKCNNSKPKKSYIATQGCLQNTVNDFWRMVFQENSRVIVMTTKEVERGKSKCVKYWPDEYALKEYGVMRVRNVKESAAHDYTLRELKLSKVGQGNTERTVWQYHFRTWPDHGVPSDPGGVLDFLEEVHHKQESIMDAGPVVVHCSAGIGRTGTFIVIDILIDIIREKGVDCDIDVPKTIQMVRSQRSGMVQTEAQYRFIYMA
How it was run: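 In-house purified GST-SHP2 PTP domain (0.5 μg) was preincubated with test compound at various concentrations for 30 min at room temperature. Buffer: 25 mM Tris-HCl pH 7.4, 50 mM NaCl, 5 mM DTT, 2.5 mM EDTA. EGFR pTyr peptide (DADEpYLIPQQG) was added to 0.2 mM final, then 30°C for 30 min. Released phosphate was detected with Malachite Green, reading OD620 after 10 min.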

SHP1 = experiment: In vitro phosphatase activity assay, phospho-EGFR peptide substrate; assay type: biochemical
GST-SHP2 PTP = experiment: Enzymatic kinetic analyses; assay type: biochemical; conditions: Cryptotanshinone 25 μM
SHP2 = experiment: Reversibility test by extensive washing of the enzyme-inhibitor complex; assay type: biochemical
SHP2 PTP domain = experiment: Fluorescence titration; assay type: binding; conditions: increasing compound concentrations
How it was run: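 Intrinsic tryptophan fluorescence of the GST-fused SHP2 PTP domain (purified), diluted in 20 mM Tris-HCl pH 7.5. Protein level is held constant while test compound is raised stepwise. Spectra are recorded on a luminescence spectrometer, and fluorescence is plotted against log compound concentration (M). The experiment was repeated twice; data are mean±S.E.M. of triplicates.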

[2] = system: IL-3-induced activation of Erk, Akt, Jak2, and Stat5; experiment: IL-3 signaling in Ba/F3 cells, immunoblotting; assay type: cell-based
How it was run: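 Ba/F3 cells were starved overnight in serum- and cytokine-free RPMI 1640, pretreated for 3 h with test compound (20 μM for the time course, graded concentrations for dose response), then stimulated with IL-3 (1.0 ng/mL) for set times or 10 min. RIPA lysates (50 μg protein) were run on 10% SDS-PAGE and immunoblotted for p-Erk, p-Akt, p-Jak2 and p-Stat5 with ECL detection. Blots were reprobed for total proteins; three repeats.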

Hela cells = experiment: HeLa cell growth after control or SHP2 siRNA; assay type: cell-based; conditions: 24 hours treatment
How it was run: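 HeLa cells were transfected with control or SHP2 siRNA (400 pmoles/8.0×10^5 cells). After 48 h they were exposed to test compound at graded concentrations or DMSO, and cell numbers were determined 24 h later. Treated knockdown and control cells were each normalized to their untreated counterparts. Knockdown was confirmed by anti-SHP2 immunoblot with β-actin as loading control. Triplicates; three experiments.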

[3] = system: WT mouse embryonic fibroblasts; experiment: MEF cell growth; assay type: cell-based; conditions: Cryptotanshinone 20 μM
[4] = system: PTPN11E76K/+ mouse embryonic fibroblasts; experiment: MEF cell growth; assay type: cell-based; conditions: Cryptotanshinone 20 μM
[5] = system: myeloid progenitors from PTPN11E76K/+ mice; experiment: Colony-forming unit assay, GM-CSF; assay type: cell-based, mouse; conditions: GM-CSF 1.0 ng/mL, 7 days
How it was run: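 Bone marrow from PTPN11E76K/+/Mx1-Cre+ and PTPN11+/+/Mx1-Cre+ mice was plated at 5×10^4 cells/mL in 0.9% methylcellulose IMDM with 30% FBS, glutamine, β-mercaptoethanol and GM-CSF (1.0 ng/mL), with test compound at varying doses or DMSO. CFU-GM and CFU-M colonies were counted after 7 days at 37°C in 5% CO2 and normalized to colonies from DMSO-treated WT cells. Triplicates, two independent experiments.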

[6] = system: myeloid blasts from JMML patients with the PTPN11E76K/+ mutation; experiment: Colony-forming unit assay, GM-CSF; assay type: cell-based, human; conditions: GM-CSF 1.0 ng/mL, 14 days
How it was run: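 Bone marrow cells or splenocytes from JMML patients carrying PTPN11E76K/+ were plated at 5×10^4 cells/mL in 0.9% methylcellulose IMDM with 30% FBS, glutamine (10^-4 M), β-mercaptoethanol (3.3×10^-5 M) and GM-CSF (1.0 ng/mL), plus test compound at varying doses or matching DMSO. After 14 days at 37°C in 5% CO2, CFU-GM and CFU-M colonies were counted and normalized to DMSO-treated cells. Three patient samples were run in triplicate.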

[7] = system: JMML cells (PTPN11E76K/+); experiment: Total cell number in GM-CSF-containing medium; assay type: cell-based, human
[8] = system: U937 human lymphoma cells (PTPN11 G60R); experiment: Cell proliferation assay; assay type: cell-based; conditions: 48 hours
[9] = system: H661 human lung cancer cells (PTPN11 N58S); experiment: Cell proliferation assay; assay type: cell-based; conditions: 48 hours
U937 cells = experiment: Apoptosis, Annexin V staining, FACS; assay type: cell-based, human; conditions: 24 hours
H661 cells = experiment: Cell cycle analysis; assay type: cell-based, human

For Cc1coc2c1C(=O)C(=O)c1c-2ccc2c1CCCC2(C)C [Tanshinone IIA], the “SHP2 IC50, fold lower than that of Cryptotanshinone” value (“SHP2 IC50, fold lower than that” for short) [1] was 8.69 fold and the “selectivity between SHP2 and SHP1” value (SHP1) was “no selectivity between SHP2 and SHP1”.
With C[C@H]1COC2=C1C(=O)C(=O)c1c2ccc2c1CCCC2(C)C [Cryptotanshinone] the “change of Vmax by inhibitor” value (GST-SHP2 PTP) was “decreased”, the type of inhibition (GST-SHP2 PTP) was “mixed-type inhibitor” and the “reversibility of SHP2 inhibition” value (SHP2) was “irreversible inhibitor”. For the same molecule, the “quenching of SHP2 fluorescence” value (SHP2 PTP domain) was “strong quenching of SHP2 fluorescence in a dose-dependent manner”, the “tyrosine-phosphorylation of Gab2 and Gab2-SHP2 interaction” value [2] was “markedly decreased” and the “IL-3-induced activation of Erk, Akt, Jak2, and Stat5 (phosphorylation levels)” value ([2]; 3 hours pretreatment, IL-3 1.0 ng/mL) was “greatly suppressed”. The “proliferation of control siRNA cells” value (Hela cells) was “decreased”, the “sensitivity of SHP2-depleted cells” value (Hela cells; SHP2 siRNA) was “much less sensitive” and the “cell growth of WT MEFs” value [3] was “decreased cell growth”. The “cell growth of PTPN11E76K/+ MEFs” value [4] was “decreased cell growth”, the “sensitivity of PTPN11E76K/+ MEFs relative to WT” value [4] was “more sensitive” and the “colony-forming capabilities of mutant SHP2-expressing progenitors” value [5] was “significantly reduced”. The “colony formation of JMML myeloid blasts” value [6] was “exquisitely sensitive”, the “total cell number of JMML cells” value [7] was “greatly decreased” and the “cell proliferation of U937 cells” value [8] was “decreased cell proliferation in a dose-dependent manner”. For the same molecule, the “cell proliferation of H661 cells” value [9] was “decreased cell proliferation in a dose-dependent manner”, the “apoptosis in U937 cells” value (U937 cells) was “robust induction of apoptosis” and the “cell cycle effect in H661 cells” value (H661 cells) was “G1-S arrest”.
In the case of Cc1cccc2c3c(ccc12)C1=C(C(=O)C3=O)[C@@H](C)CO1 [Dihydrotanshinone], the “SHP2 IC50, fold lower than that” value [1] is reported as 5.71 fold and the “selectivity between SHP2 and SHP1” value (SHP1) is reported as “no selectivity between SHP2 and SHP1”.
With Cc1coc2c1C(=O)C(=O)c1c-2ccc2c(C)cccc12 [Tanshinone I] the “SHP2 IC50, fold lower than that” value [1] was 8.75 fold and the “selectivity between SHP2 and SHP1” value (SHP1) was “no selectivity between SHP2 and SHP1”.

Source: publication PMC4159095 (Journal of medicinal chemistry, 2013)
